Molecules are shown by their SMILES. Converted amounts (≈) assume the structure as drawn.

The record followed here is ChEMBL document CHEMBL2029338, “Synthesis, biological evaluation, and molecular docking studies of benzyl, alkyl and glycosyl [2-(arylamino)-4,4-dimethyl-6-oxo-cyclohex-1-ene]carbodithioates, as potential immunomodulatory and immunosuppressive agents” (Bioorg Med Chem, 2012).

The subject of assay [1] is THP-1. As to the kind of experiment: Antiinflammatory activity in PMA-stimulated human THP1 cells assessed as inhibition of LPS-induced TNFalpha production at 25 ug/mL after 4 hrs. The format is functional. The conditions noted are these: THP-1, 4 h. The method, boiled down:
(§1)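 THP-1 cells plated at 2.5 × 10⁵ cells/mL and differentiated to macrophage-like cells with PMA (20 ng/mL final) for 24 h at 37 °C, 5% CO₂. Then stimulated with LPS (50 ng/mL final) and treated with test compounds. TNF-α was measured in supernatant at 4 h and IL-1β at 18 h by DuoSet ELISA.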

Assay [2] relates to J774.2. As to the kind of experiment: Antiinflammatory activity in lipopolysaccharide-induced mouse J774.2 cells assessed as inhibition of nitric oxide production at 25 ug/mL after 24 hrs by Griess method. It counts as functional. Conditions: J774.2, 24 h. The method, boiled down:
(§2)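 J774.2 mouse macrophages grown in DMEM with 10% FBS, seeded at 10⁶ cells/mL. NOS-2 induced with E. coli LPS; compounds at 25 µg/mL added right after LPS, 37 °C, 5% CO₂. Supernatant taken at 24 h and nitrite read by Griess reagent (sulfanilamide, then naphthylethylenediamine in 2.5% phosphoric acid), 10 min at 23 °C, A550. Quantified against a sodium nitrite standard curve; mean ± SD of duplicate readings.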
Background: Nitrite, measured by Griess reagent, commonly stands in for NO production.

In assay [3] the test system is J774.2. As to the kind of experiment: Antiinflammatory activity in lipopolysaccharide-induced mouse J774.2 cells assessed as inhibition of nitric oxide production after 24 hrs by Griess method. The format is functional, cell-based. The conditions noted are these: J774.2, 24 h. The method, boiled down: as §2
Assay [4] has as its system PBMC. The assay is described as follows: Immunosuppressive activity against human PBMC assessed as inhibition of PHA/PMA-induced IL2 production after 18 hrs by ELISA. (In general: In an ELISA, binding on a coated surface is turned into a signal by an enzyme label.)
Assay [5] concerns PBMC. The assay is described as follows: Immunosuppressive activity in human PBMC assessed as inhibition of PHA-induced cell proliferation after 72 hrs by [methyl-3H]thymidine incorporation assay. The format is functional, cell-based. The method, boiled down: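 Human PBMCs from healthy donor venous blood, isolated by density separation and cultured in RPMI-1640 with 10% FBS. Stimulated with PHA in the presence of increasing compound concentrations for 72 h at 37 °C, 5% CO₂. [methyl-³H]thymidine 0.5 µCi/well added for a further 18 h, then harvested and counted by liquid scintillation. Expressed as % of stimulated control, mean ± SD of triplicates; IC50 derived.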
(Uptake of a labelled nucleoside into DNA is a usual measure of proliferation.)

Assay [6] is described as follows: (§3) Antiinflammatory activity in human whole blood phagocytes assessed as inhibition of respiratory burst measuring ROS after 30 mins by luminol-enhanced chemiluminescence assay. The format is functional, cell-based. The conditions noted are these: 0.5 h. The method, boiled down: (§4)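 Luminol-enhanced chemiluminescence of whole blood phagocytes. Compounds at 1.0, 10 and 100 µg/mL in HBSS⁺⁺ (with Ca²⁺/Mg²⁺) were incubated with whole blood diluted 1:50 for 30 min at 37 °C. Luminol and serum-opsonized zymosan (S. cerevisiae) were then added. ROS kinetics were monitored by luminometer for 50 min in repeated scan mode, with positive, negative and blank controls.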

Assay [7] deals with THP-1. As to the kind of experiment: Antiinflammatory activity in PMA-stimulated human THP1 cells assessed as inhibition of LPS-induced IL-1beta production at 25 ug/mL after 18 hrs. It counts as functional. The conditions noted are these: THP-1, 18 h. The method, boiled down:
as §1

Assay [8] has as its system CC-1. As to the kind of experiment: Cytotoxicity against Wistar rat CC1 cells after 48 hrs by MTT assay. The format is cell-based. Conditions: CC-1, 48 h. The method, boiled down: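 Plated at 6 × 10⁴ cells/mL for 24 h at 37 °C, 5% CO₂, then exposed to compounds (up to 20 µg/mL) in triplicate for 48 h. MTT 0.5 mg/mL for 4 h, formazan dissolved in DMSO, A540; mean ± SD of triplicates.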

Assay [9] has as its system 3T3-L1. The assay is described as follows: Cytotoxicity against mouse 3T3L1 cells after 48 hrs by MTT assay. The format is cell-based. The conditions noted are these: 3T3-L1, 48 h. The method, boiled down:
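3T3-L1 mouse embryo fibroblasts in DMEM with 10% FBS. Plated at 6 × 10⁴ cells/mL for 24 h at 37 °C, 5% CO₂, then exposed to compounds (up to 20 µg/mL) in triplicate for 48 h. Viability by MTT 0.5 mg/mL for 4 h, DMSO solubilization, absorbance at 540 nm; mean ± SD of triplicates.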

The species named for assay [10] is Homo sapiens. The assay is described as §3. The format is functional, cell-based. The method, boiled down: as §4

Turning to `CC(=O)OC[C@H]1O[C@@H](SC(=S)C2=C(Nc3ccc(Cl)cc3Cl)CC(C)(C)CC2=O)[C@H](OC(C)=O)[C@@H](OC(C)=O)[C@@H]1OC(C)=O`, the results for the inhibition at 25 µg/mL in [1] and in assay [2] were -48.2% and 57.2%, respectively. Moreover, the IC50 (in general, the point on the concentration scale where inhibition reaches its midpoint) in assay [3] was 16.1 µM; in [4] it was over 20 µg/mL; in [5], 15.8 µg/mL (≈ 22.9 µM); in [6], over 100 µg/mL.

Regarding `CCCCCCCCCCCSC(=S)C1=C(Nc2ccc(Cl)cc2)CC(C)(C)CC1=O`, the values for the inhibition at 25 µg/mL in assay [1], in [2] and in assay [7] were -56.6%, 16.5% and -15.8%, respectively. Also, the IC50 is over 20 µg/mL in [4], over 50 µg/mL in [5] and over 100 µg/mL in [6].

Regarding `CC1(C)CC(=O)C=C(Nc2ccc(Cl)cc2)C1`, the inhibition (in general, the relative decrease from the control value, in per cent) at 25 µg/mL in assay [1] is -4.3%; in [2], 62.4%; in assay [7] it was 17.2%. Besides, the IC50 was 63.8 µM in assay [3], over 20 µg/mL in assay [4], 15 µg/mL (≈ 60.1 µM) in [5] and over 100 µg/mL in [6].

With `CC1(C)CC(=O)C(C(=S)SCc2ccccc2)=C(Nc2ccc(Cl)cc2)C1`, the values for the inhibition at 25 µg/mL in assay [1], in assay [2] and in assay [7] were -21%, 10.4% and 13.1%, respectively. The IC50 in assay [4] was over 20 µg/mL; in [5] it was over 50 µg/mL; in assay [6], over 100 µg/mL.

In the case of `CCCCSC(=S)C1=C(Nc2ccc(Cl)cc2Cl)CC(C)(C)CC1=O`, the inhibition at 25 µg/mL in assay [1] is -14.7%; in [2], 35.2%; in [7], -22%. The IC50 in assay [4] was over 20 µg/mL; in assay [5], over 50 µg/mL; in assay [6], over 100 µg/mL.

`CC1(C)CC(=O)C(C(=S)SCCO)=C(Nc2ccc(Cl)cc2)C1`: the results for the inhibition at 25 µg/mL in [1], in [2] and in [7] were 0%, 43.3% and 48.1%, respectively. Also, the values for the IC50 in assay [4], in [5] and in assay [6] were over 20 µg/mL, 21 µg/mL (≈ 56.8 µM) and over 100 µg/mL, respectively.

For the compound `CC(=O)OC[C@H]1O[C@@H](SC(=S)C2=C(Nc3ccc(Cl)cc3)CC(C)(C)CC2=O)[C@H](OC(C)=O)[C@@H](OC(C)=O)[C@@H]1OC(C)=O`, the inhibition at 25 µg/mL in assay [1] was 83.8%; in assay [2], 77.3%; in assay [7], 46.8%. In addition, the IC50 in assay [3] was 44.3 µM; in assay [8], over 20 µg/mL; in assay [4] it was 3.5 µg/mL (≈ 5.33 µM); in [9], over 20 µg/mL; in assay [5], 9.9 µg/mL (≈ 15.1 µM); in assay [6] it was 90 µg/mL. Further, the inhibition result in assay [4] and in assay [5] was “Dose-dependent effect” throughout.

Regarding `CC1(C)CC(=O)C(C(=S)SCCO)=C(Nc2ccc(Cl)cc2Cl)C1`, the inhibition at 25 µg/mL is -50.3% in assay [1], 44.8% in [2] and 16.5% in assay [7]. In addition, the values for the IC50 in [4], in [5] and in [6] were over 20 µg/mL, over 50 µg/mL and over 100 µg/mL, respectively.

For the compound `CC1(C)CC(=O)C=C(Nc2ccc(Br)cc2)C1`, the inhibition at 25 µg/mL in assay [1] was -31.4%; in assay [2], 62.7%; in assay [7] it was -26.8%. In addition, the IC50 in assay [3] is 49.1 µM; in assay [4], over 20 µg/mL; in assay [5] it was over 50 µg/mL; in assay [6], over 100 µg/mL.

Turning to `CC(=O)OC[C@H]1O[C@@H](SC(=S)C2=C(Nc3ccc(Cl)cc3Cl)CC(C)(C)CC2=O)[C@H](OC(C)=O)[C@@H](OC(C)=O)[C@H]1OC(C)=O`, the inhibition at 25 µg/mL in assay [1] was determined as 83.8%; in assay [2], 66.8%; in assay [7], 86%. Besides, the IC50 in [8] was over 20 µg/mL; in [4], 2.1 µg/mL (≈ 3.04 µM); in assay [9], over 20 µg/mL; in assay [5], 3.9 µg/mL (≈ 5.65 µM); in assay [6], 5.94 µg/mL.

In the case of `CC1(C)CC(=O)C(C(=S)SCc2ccccc2)=C(Nc2ccc(Cl)cc2Cl)C1`, the inhibition at 25 µg/mL in [1] was -50.3%; in [2], 39.5%; in assay [7], -119%. In addition, the IC50 in assay [4] is over 20 µg/mL; in assay [5] it was over 50 µg/mL; in assay [6], over 100 µg/mL.

Consider `CCCCCCCCCCCSC(=S)C1=C(Nc2ccc(Cl)cc2Cl)CC(C)(C)CC1=O`, for which the inhibition at 25 µg/mL in assay [1] came out at 29.3%; in assay [2] it was 39.7%; in assay [7], 30.3%. Further, the IC50 is over 20 µg/mL in assay [4], over 50 µg/mL in assay [5] and over 100 µg/mL in [6].

On to `CC1(C)CC(=O)C(C(=S)SCCO)=C(Nc2ccc(Br)cc2)C1`, for which the inhibition at 25 µg/mL in assay [1] is -33.5%; in assay [2] it was 37%; in assay [7], 5.5%. Besides, the values for the IC50 in [4], in [5] and in assay [6] were over 20 µg/mL, 8.3 µg/mL (≈ 20 µM) and over 100 µg/mL, respectively. The inhibition entry in assay [4] and in [5] was “Dose-dependent effect” throughout.

On to `CCCCSC(=S)C1=C(Nc2ccc(Cl)cc2)CC(C)(C)CC1=O`, for which the inhibition at 25 µg/mL is 10.5% in [1], 23.6% in [2] and -92.9% in assay [7]. Besides, the IC50 in assay [4] is over 20 µg/mL; in assay [5], over 50 µg/mL; in assay [6], over 100 µg/mL.

For the compound `CC1(C)CC(=O)C=C(Nc2ccc(Cl)cc2Cl)C1`, the inhibition at 25 µg/mL in assay [1] came out at 6.3%; in assay [2], 42.1%; in assay [7], 38.5%. The figures for the IC50 in assay [4], in [5] and in assay [6] were over 20 µg/mL, 17.6 µg/mL (≈ 61.9 µM) and over 100 µg/mL, respectively.

With `CCCCSC(=S)C1=C(Nc2ccc(Br)cc2)CC(C)(C)CC1=O`, the inhibition at 25 µg/mL in assay [1] is -31.4%; in [2] it was 18.9%. Also, the values for the IC50 in assay [4], in assay [5] and in [6] were over 20 µg/mL, over 50 µg/mL and over 100 µg/mL, respectively.

On to `CC1(C)CC(=O)C(C(=S)SCc2ccccc2)=C(Nc2ccc(Br)cc2)C1`, for which the inhibition at 25 µg/mL in assay [1] was -50.3%; in [2] it was 38.5%; in [7], -158%. Further, the values for the IC50 in [4], in assay [5] and in assay [6] were over 20 µg/mL, over 50 µg/mL and over 100 µg/mL, respectively.

`CC(=O)OC[C@H]1O[C@@H](SC(=S)C2=C(Nc3ccc(Br)cc3)CC(C)(C)CC2=O)[C@H](OC(C)=O)[C@@H](OC(C)=O)[C@@H]1OC(C)=O`: the inhibition at 25 µg/mL is 58.7% in assay [1], 68.4% in assay [2] and 59.2% in assay [7]. The IC50 in [3] is 7.7 µM; in [8] it was 19.8 µg/mL (≈ 28.3 µM); in assay [4] it was 3.4 µg/mL (≈ 4.85 µM); in [9] it was over 20 µg/mL; in assay [5] it was 8.8 µg/mL (≈ 12.6 µM); in [6], over 100 µg/mL. The inhibition entry in [4] and in assay [5] was “Dose-dependent effect” each time.

`CC(C)=NNC1=C2C(=S)NN=C2CC(C)(C)C1`: the figures for the IC50 in [3], in assay [4] and in assay [5] were 36.4 µM, 14.7 µg/mL (≈ 58.7 µM) and 13.2 µg/mL (≈ 52.7 µM), respectively. The inhibition entry in assay [4], in assay [5] and in assay [10] was “Dose-dependent effect” each time.

Turning to `CCCCCCCCCCCSC(=S)C1=C(Nc2ccc(Br)cc2)CC(C)(C)CC1=O`, the inhibition at 25 µg/mL is -58.7% in assay [1], 32.1% in [2] and -22.7% in [7]. For the same compound, the IC50 is over 20 µg/mL in assay [4], over 50 µg/mL in assay [5] and over 100 µg/mL in assay [6].
